# Tests used:
# [1] = system: Pseudomonas aeruginosa; experiment: In vivo efficacy against Pseudomonas aeruginosa 5007 in mouse protection test after subcutaneous administration; format: functional; conditions: Pseudomonas aeruginosa, sc; read-out: ED50
# In short: (§1)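 Mouse protection model: mice infected intravenously with 100-fold LD50 of the organism. Compound given by subcutaneous injection or oral gavage at 1 and 5 h after infection, over a dose range. Deaths tracked for 7 days post-inoculation. ED50 is the dose giving 50% survival of treated mice over the trial.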
# [2] = system: Staphylococcus aureus; experiment: In vitro antibacterial activity against gram-positive Staphylococcus aureus NCTC 10649M; format: functional
# In short: (§2)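 Agar dilution MIC determination following the National Committee for Clinical Laboratory Standards recommendations.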
# [3] = system: Pseudomonas aeruginosa; experiment: In vitro antibacterial activity against gram negative P. aeruginosa DPHP 5263; format: functional; in short: as §2
# [4] = system: Pseudomonas aeruginosa; experiment: In vitro antibacterial activity against Gram-negative Pseudomonas aeruginosa 5007; format: functional; in short: as §2
# [5] = system: Pseudomonas aeruginosa; experiment: In vivo efficacy against Pseudomonas aeruginosa 5007 in mouse protection test after administration by oral gavage; format: functional; in short: as §1
# [6] = system: Enterococcus faecium; experiment: In vitro antibacterial activity against gram-positive Enterococcus faecium ATCC 8043; format: functional; in short: as §2
# [7] = system: Streptococcus pyogenes; experiment: In vitro antibacterial activity against gram positive Streptococcus pyogenes 930; format: functional; in short: as §2
# [8] = system: Staphylococcus aureus; experiment: In vitro antibacterial activity against gram-positive Staphylococcus aureus 1775; format: functional; in short: as §2
# [9] = system: Burkholderia cepacia; experiment: In vitro antibacterial activity against gram negative Pseudomonas cepacia 2961; format: functional; in short: as §2
# [10] = system: Staphylococcus aureus; experiment: In vivo efficacy against Staphylococcus aureus NCTC 10649M in mouse protection test after p.o. administration.; format: functional; in short: as §1
# [11] = system: Escherichia coli; experiment: In vivo efficacy against Escherichia coli JUHL in mouse protection test after subcutaneous administration; format: functional; in short: as §1
# [12] = system: Mus musculus; experiment: In vivo efficacy against Streptococcus pneumoniae ATCC 6303 in mouse protection test after administration by oral gavage; format: functional; in short: as §1
# [13] = system: Mus musculus; experiment: In vivo efficacy against Escherichia coli JUHL in mouse protection test after administration by oral gavage.; format: functional; in short: as §1
# [14] = system: Staphylococcus aureus; experiment: In vivo efficacy against Staphylococcus aureus NCTC 10649M in mouse; format: functional; conditions: Staphylococcus aureus; read-out: ED50; in short: as §1
# [15] = system: Streptococcus pneumoniae; experiment: In vivo efficacy against Streptococcus pneumoniae ATCC 6303 in mouse protection test after s.c. administration.; format: functional; in short: as §1
# [16] = system: Escherichia coli; experiment: In vitro antibacterial activity against Escherichia coli KNK 437 a ciprofloxacin less sensitive strain; format: functional; in short: as §2
# [17] = system: Mus musculus; experiment: In vivo efficacy against Escherichia coli JUHL in mouse protection test after administration by oral gavage; format: functional; in short: as §1
# [18] = system: Escherichia coli; experiment: In vitro antibacterial activity against gram negative Escherichia coli KNK 437; format: functional; in short: as §2
# [19] = system: Mus musculus; experiment: In vivo antibacterial activity (dose protecting 50% mice)against Gram-positive S aureus NCTC 10649M after subcutaneous administration.; format: functional; conditions: sc; in short: as §1
# [20] = system: Mus musculus; experiment: In vivo efficacy against Streptococcus pneumoniae ATCC 6303 after administration by oral gavage; format: functional; in short: as §1
# [21] = system: Mus musculus; experiment: In vivo efficacy against Pseudomonas aeruginosa 5007 in mouse protection test […]; format: functional; in short: as §1
# [22] = system: Mus musculus; experiment: IIn vivo efficacy against Escherichia coli JUHL in mouse protection test after administration by oral gavage.; format: functional; in short: as §1
# [23] = system: Mus musculus; experiment: In vivo efficacy against Streptococcus pneumoniae ATCC 6303 after subcutaneous administration; format: functional; conditions: sc; in short: as §1
# [24] = system: Escherichia coli; experiment: In vivo efficacy against Escherichia coli JUHL in mouse protection test after p.o. administration.; format: functional; in short: as §1
# [25] = system: Mus musculus; experiment: IIn vivo efficacy against Streptococcus pneumoniae ATCC 6303 in mouse protection test after oral administration by oral gavage
# [26] = system: Mus musculus; experiment: In vivo efficacy against Streptococcus pneumoniae ATCC 6303 in mouse protection test after administration by oral gavage.; format: functional; in short: as §1
# [27] = system: Mus musculus; experiment: In vivo efficacy against Staphylococcus aureus NCTC 10649M in mouse protection test after administration by oral gavage; format: functional
# [28] = system: Pseudomonas aeruginosa; experiment: Not Plasmodium species; format: functional
# [29] = system: Mus musculus; experiment: In vivo efficacy against Streptococcus pneumoniae ATCC 6303 in mouse protection test after subcutaneous administration; format: functional; conditions: sc; in short: as §1
# [30] = Staphylococcus aureus, NCTC 10649, read-out: MIC
# [31] = Pseudomonas aeruginosa, DPHP 5263, read-out: MIC
# [32] = Pseudomonas aeruginosa, read-out: MIC
# [33] = Pseudomonas aeruginosa, po, read-out: ED50
# [34] = Enterococcus faecium, ATCC 8043, read-out: MIC
# [35] = Streptococcus pyogenes, read-out: MIC
# [36] = Staphylococcus aureus, read-out: MIC
# [37] = Burkholderia cepacia, read-out: MIC
# [38] = Staphylococcus aureus, po, read-out: ED50
# [39] = Escherichia coli, sc, read-out: ED50
# [40] = Streptococcus pneumoniae, sc, read-out: ED50
# [41] = Escherichia coli, read-out: MIC
# [42] = Escherichia coli, po, read-out: ED50
smiles,measurement,setting,value
Cc1c(N2C[C@H]3CNC[C@H]3C2)c(F)cn2c(=O)c(C(=O)O)cc(C3CC3)c12,ED50,[1],6.4 mg/kg
same,MIC,[2]; [30],0.05 µg/mL
same,MIC,[3]; [31],6.2 µg/mL
same,MIC,[4]; [32],0.2 µg/mL
same,ED50,[5]; [33],58.7 mg/kg
same,MIC,[6]; [34],0.1 µg/mL
same,MIC,[7]; [35],0.1 µg/mL
same,MIC,[8]; [36],6.2 µg/mL
same,MIC,[9]; [37],3.1 µg/mL
same,ED50,[10]; [38],12.5 mg/kg
same,ED50,[11]; [39],0.7 mg/kg
same,ED50,[12],25.2 mg/kg
same,ED50,[13],5 mg/kg
same,ED50,[14],1.2 mg/kg
same,ED50,[15]; [40],1.3 mg/kg
same,MIC,[16],0.2 µg/mL
Cc1c(N2C[C@@H]3CCN[C@@H]3C2)c(F)cn2c(=O)c(C(=O)O)cc(C3CC3)c12 (stereo in doubt; 3gg),ED50,[1],6.4 mg/kg
same,ED50,[17],2.5 mg/kg
same,MIC,[2]; [30],0.02 µg/mL
same,MIC,[18]; [41],0.2 µg/mL
same,ED50,[5],39.1 mg/kg
same,MIC,[6]; [34],0.05 µg/mL
same,ED50,[19],0.7 mg/kg
same,MIC,[8],0.39 µg/mL
same,MIC,[9]; [37],1.56 µg/mL
same,ED50,[11]; [39],0.4 mg/kg
same,ED50,[12],7.6 mg/kg
same,ED50,[14],5 mg/kg
Cc1c(N2CC[C@H](N)C2)c(F)cn2c(=O)c(C(=O)O)cc(C3CC3)c12 (stereo in doubt; 3i) [ABT-719],ED50,[1],0.5 mg/kg
same,MIC,[2]; [30],0.02 µg/mL
same,MIC,[18]; [41],0.02 µg/mL
same,MIC,[6]; [34],0.02 µg/mL
same,ED50,[20],10 mg/kg
same,MIC,[8]; [36],0.78 µg/mL
same,MIC,[9]; [37],0.39 µg/mL
same,ED50,[21],2.9 mg/kg
same,ED50,[10]; [38],3 mg/kg
same,ED50,[11]; [39],0.3 mg/kg
same,ED50,[22],8.3 mg/kg
same,ED50,[23],2.6 mg/kg
same,ED50,[14],0.8 mg/kg
Cc1c(N2CC[C@H](C)[C@H](N)C2)c(F)cn2c(=O)c(C(=O)O)cc(C3CC3)c12 (stereo in doubt; 3ss),MIC,[2]; [30],0.05 µg/mL
same,MIC,[3]; [31],12.5 µg/mL
same,MIC,[4]; [32],0.78 µg/mL
same,MIC,[18]; [41],0.39 µg/mL
same,MIC,[6]; [34],0.2 µg/mL
same,MIC,[7]; [35],0.1 µg/mL
same,MIC,[8]; [36],1.56 µg/mL
same,MIC,[9]; [37],1.56 µg/mL
same,ED50,[10],0.8 mg/kg
same,ED50,[11],0.6 mg/kg
same,ED50,[24],1.4 mg/kg
same,ED50,[25],2 mg/kg
same,ED50,[14],3.3 mg/kg
same,ED50,[15],1 mg/kg
CN[C@@H]1CN(c2c(F)cn3c(=O)c(C(=O)O)cc(C4CC4)c3c2C)C[C@H]1C (stereo in doubt; 3v),ED50,[1],16.1 mg/kg
same,MIC,[2],0.02 µg/mL
same,MIC,[3],12.5 µg/mL
same,MIC,[4],0.39 µg/mL
same,MIC,[18],0.2 µg/mL
same,MIC,[6],0.2 µg/mL
same,MIC,[7],0.2 µg/mL
same,ED50,[26],13 mg/kg
same,MIC,[8],1.56 µg/mL
same,MIC,[9],1.56 µg/mL
same,ED50,[21],> 50 mg/kg
same,ED50,[10]; [38],6.3 mg/kg
same,ED50,[11]; [39],2.8 mg/kg
same,ED50,[24]; [42],9.1 mg/kg
same,ED50,[14],1.6 mg/kg
same,ED50,[15]; [40],5 mg/kg
O=C(O)c1cn(C2CC2)c2cc(N3CCNCC3)c(F)cc2c1=O [CIPROFLOXACIN],ED50,[1],2.4 mg/kg
same,MIC,[2]; [30],0.39 µg/mL
same,ED50,[5]; [33],20 mg/kg
same,MIC,[6]; [34],0.39 µg/mL
same,ED50,[27],25 mg/kg
same,MIC,[8]; [36],> 100 µg/mL
same,MIC,[9]; [37],6.2 µg/mL
same,MIC,[28],0.1 µg/mL
same,ED50,[29],37.4 mg/kg
same,ED50,[11]; [39],0.2 mg/kg
same,ED50,[24]; [42],1.3 mg/kg
same,ED50,[12],> 100 mg/kg
same,ED50,[14],3.6 mg/kg

# Reference: ChEMBL document CHEMBL1132437, “Synthesis and antimicrobial activity of 4H-4-oxoquinolizine derivatives: consequences of structural modification at the C-8 position” (1999)
